# Source: PubChem BioAssay AID588724 (Johns Hopkins Ion Channel Center, 2011)
# “And” between values parts separate entries of the source, which are not always exact repeats. Equal values may be shown once. The source made the active and inactive calls.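 The calls were made as follows: active = blocks the KCNK9 potassium channel at some tested dose and a concentration-response curve can be fitted; inactive = no blocking at any dose, or no curve could be fitted.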
# Biological target: Potassium channel subfamily K member 9 (Homo sapiens) (UniProt Q9NPC2)
# Assay: KCNK9 channel inhibitors, concentration-response, SAR follow-up, cell-based, round III (AID 588724)
# Details: HEK293-KCNK9, FluxOR thallium flux fluorescence
# Method in brief: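 Repeats: replicate concentration-response data per compound. Assay system: HEK293 cell line stably expressing human KCNK9 channel. Signal: FluxOR thallium-flux fluorescence, kinetic. Times: dye loading 90 min, compound 20 min, both room temperature, dark. Probe or stimulus: thallium/potassium stimulus, 5x stock of 25 mM K2SO4 plus 7 mM Tl2SO4.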
# Potassium channel subfamily K member 9 (Homo sapiens), sequence (Q9NPC2 whole entry, looked up): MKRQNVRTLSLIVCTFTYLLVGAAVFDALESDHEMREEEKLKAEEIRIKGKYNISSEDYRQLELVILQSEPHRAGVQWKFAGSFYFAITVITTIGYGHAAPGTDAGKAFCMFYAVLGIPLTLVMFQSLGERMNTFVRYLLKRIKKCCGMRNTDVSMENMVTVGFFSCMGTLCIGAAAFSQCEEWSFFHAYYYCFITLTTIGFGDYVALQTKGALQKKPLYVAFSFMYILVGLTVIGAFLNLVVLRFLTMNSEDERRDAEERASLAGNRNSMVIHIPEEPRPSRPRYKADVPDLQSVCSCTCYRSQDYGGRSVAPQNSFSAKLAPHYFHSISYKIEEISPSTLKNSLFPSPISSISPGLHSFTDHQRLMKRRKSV
row,SMILES,IC50
1,COc1ccc(C(=O)CSc2nnc(-c3ccco3)n2C(C)C2CC3CCC2C3)cc1OC (stereo not drawn),1840 nM
2,CC(C1CC2CCC1C2)n1c(SCC(=O)c2ccc(Cl)c(Cl)c2)nnc1-c1ccco1 (stereo not drawn),7770 nM
3,CC(C1CC2CCC1C2)n1c(SCc2ccccc2)nnc1-c1ccco1 (stereo not drawn),1390 nM
4,COc1ccccc1C(=O)Nc1cccc(NC(=O)c2cccc3ccccc23)c1,236 nM
5,CC(C)c1ccccc1C(=O)Nc1cccc(NC(=O)c2ccccc2OC(F)(F)F)c1,732 nM
6,CC(C1CC2CCC1C2)n1c(-c2ccco2)nnc1C(F)(F)F (stereo not drawn),16400 nM
7,CC(C1CC2CCC1C2)n1c(-c2cccc(F)c2)n[nH]c1=S (stereo not drawn),134 nM
8,CC(CC1CC2CCC1C2)n1c(-c2ccco2)n[nH]c1=S (stereo not drawn),292 nM
9,C[C@@H](C1CCCCC1)n1c(-c2ccco2)n[nH]c1=S,9410 nM
10,CC(NC(=O)c1ccco1)C1CC2CCC1C2 (stereo not drawn),13400 nM
11,CC(C1CC2CCC1C2)n1c(-c2ccccn2)n[nH]c1=S (stereo not drawn),2370 nM
12,C[C@H](C1CCCCC1)n1c(-c2ccco2)n[nH]c1=S,187 nM
13,CC(C)Oc1ccccc1C(=O)Nc1cccc(NC(=O)c2ccccc2OC(F)(F)F)c1,65.1 nM
14,CC(C1CCCCC1)n1c(-c2ccco2)n[nH]c1=S (stereo not drawn),3580 nM
15,COc1cccc(-c2n[nH]c(=S)n2C(C)C2CC3CCC2C3)c1OC (stereo not drawn),2360 nM
16,CC(C1CC2CCC1C2)n1c(-c2cccc(N(C)C)c2)n[nH]c1=S (stereo not drawn),2270 nM
17,CC(C1CC2CCC1C2)n1c(-c2cccs2)n[nH]c1=S (stereo not drawn),110 nM
18,CC(CCC1CCCC1)n1c(-c2ccco2)n[nH]c1=S (stereo not drawn),907 nM
19,COc1cccc(C(=O)CSc2nnc(-c3ccco3)n2C(C)C2CC3CCC2C3)c1 (stereo not drawn),4650 nM
20,CC(C1C2CCC1CC2)n1c(-c2ccco2)n[nH]c1=S (stereo not drawn),1170 nM
21,COc1cccc(Cc2n[nH]c(=S)n2C(C)C2CC3CCC2C3)c1 (stereo not drawn),2570 nM

# More lines, now with the values ahead:
row,IC50,SMILES
1,1390 nM,CC(C1CC2CCC1C2)n1c(-c2cccn2C)n[nH]c1=S (stereo not drawn)
2,361 nM,CC(C1CC2CCC1C2)N(C)C(=O)c1ccco1 (stereo not drawn)
3,2240 nM,COc1ccc(CCSc2nnc(-c3ccco3)n2C(C)C2CC3CCC2C3)cc1OC (stereo not drawn)
4,9140 nM,COc1ccc(C(=O)CSc2nnc(-c3ccco3)n2C(C)C2CC3CCC2C3)cc1 (stereo not drawn)
5,1030 nM,COc1cc(OC)cc(-c2n[nH]c(=S)n2C(C)C2CC3CCC2C3)c1 (stereo not drawn)
6,17700 nM,CC(C1CC2CCC1C2)n1c(SCC#N)nnc1-c1cccs1 (stereo not drawn)
7,21400 nM,CSc1nnc(-c2ccco2)n1C(C)C1CC2CCC1C2 (stereo not drawn)
8,150 nM and 290 nM,CC(C1CC2CCC1C2)n1c(-c2ccco2)n[nH]c1=S (stereo not drawn)
9,8460 nM,CC(C1CC2CCC1C2)n1c(SC(F)F)nnc1-c1ccco1 (stereo not drawn)
10,109 nM,CC(C1CC2CCC1C2)n1c(-c2ccccc2F)n[nH]c1=S (stereo not drawn)
11,18000 nM,COc1cccc(-c2nnc(S(C)(=O)=O)n2C(C)C2CC3CCC2C3)c1 (stereo not drawn)
12,1700 nM,CC(C1CC2CCC1C2)n1cnnc1-c1ccco1 (stereo not drawn)
13,1600 nM,CC(C1CC2CCC1C2)n1c(SCC(=O)c2ccc3c(c2)OCO3)nnc1-c1ccco1 (stereo not drawn)
14,5210 nM,CC(C1CC2CCC1C2)n1c(SCC(=O)c2ccccc2)nnc1-c1ccco1 (stereo not drawn)

# Same assay, conditions: HEK293-KCNK9, FluxOR thallium flux fluorescence; at 30 µM (top of the series)
row,SMILES,"normalised flux ratio, lower = inhibition"
1,CC(C1CC2CCC1C2)n1c(-c2ccco2)n[nH]c1=O (stereo not drawn),inactive
2,CC(C1CC2CCC1C2)n1c(-c2ccncc2)n[nH]c1=S (stereo not drawn),inactive
3,CC(C1CC2CCC1C2)n1c(-c2ccc(N(C)C)cc2)n[nH]c1=S (stereo not drawn),inactive

# Results, then the compound that gave them:
row,"normalised flux ratio, lower = inhibition",SMILES
1,inactive,CC(C1CC2CCC1C2)n1c(-c2cccnc2)n[nH]c1=S (stereo not drawn)
2,inactive,S=c1[nH]nc(-c2ccco2)n1C1CC2CCC1C2 (stereo not drawn)
3,inactive,COc1ccccc1C(=O)Nc1cc(NC(=O)c2ccccc2C(C)C)ccc1F
4,inactive,CC(c1cccc2ccccc12)n1c(-c2ccco2)n[nH]c1=S (stereo not drawn)
5,inactive,S=c1[nH]nc(-c2ccco2)n1CC1CC2CCC1C2 (stereo not drawn)
